Bioassay records deposited in PubChem BioAssay by several laboratories.
PTEN del growth: growth suppression of PTEN-null HCT116, primary screen, cell-based, CellTiter-Glo; HCT116 PTEN-null viability, 60 h; hits give low values; viability, % at 10 µM; 140,000 compounds, 1.2% hits; AID 827, 2007;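 active = viability at or below a set limit, 4 SD under the median of all tested compounds, cut at about 3.7% in these data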;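 note: PTEN knockout HCT116 line with beta catenin targeted HCT116 as companion control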
Phagocyt inh: inhibitors of macrophage phagocytosis, primary screen, imaging, J774A.1 cells, IgG beads; J774A.1 macrophage IgG-bead phagocytosis; inhibition, % at 5 µM; 110,000 compounds, 0.07% hits;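 active = inhibition above the mean of the plate negative controls plus 5 SD, cut at about 13% in these data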;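 note: phagocytic index as fraction of beads internalized from green versus red external bead signal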
HUVEC prolif 384: inhibitors of HUVEC proliferation, primary screen, cell-based, 384-well. viability, % at 10 µM (by protocol). 86,000 compounds, 1.1% hits. CellTiter-Glo luminescence, 72 h; hits give low values;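 active = viability at or below 30%; inactive = viability above 30%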
Lung fibro prol: antiproliferative effect on LL 47 fibroblasts – human, LL 47 cells, CellTiter-Glo luminescence, primary screen; LL 47 human lung fibroblast viability, ATP luminescence; hits give low values; viability, % at 10 µM; 85,000 compounds, 1.1% hits; AID 719, 2007;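 active = viability at or below 50% in the single dose screen; inactive = viability above 50%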;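 note: compound exposure lasted 72 h before the ATP readout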
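Test system: LL 47 human lung fibroblasts; Quantity: 1,150 cells/well; Buffer or medium: IMEM plus 15% FBS; Dosing: tenfold compound dosing solution, DMSO at 0.1%; Timing: overnight cell rest, 72 h compound treatment at 37 °C; Detection: ATP-based CellTiter-Glo luminescent readout; Read-out basis: viability percentage against median untreated-cell control; Controls: cell-only wells, no compound.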
H69AR inhibit: proliferation blockers of H69AR lung cancer cells, primary screen, cell-based, human, 86K library | H69AR lung tumor viability, ATP luminescence, 72 h; hits give low values | viability, % at 10 µM | 85,000 compounds, 6% hits;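 active = viability at or below 40%; inactive = viability above 40%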;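 note: multidrug resistant small cell line overexpressing MRP-1 efflux transporter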
HCT116 bCat-KO: primary screen for growth suppressors in beta-catenin knockout HCT116 cells (colon tumor, human); HCT116 beta-catenin knockout viability, CellTiter-Glo, 60 h; hits give low values; viability, % at 10 µM; 140,000 compounds, 1.5% hits; AID 818, 2007;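 active = viability at or under a set limit, the compound median less 4 SD, cut at about 6% in these data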
Hits are given with their value; . = inactive; / = no result given; [ ] = dose if it differs, or a comment. This excerpt belongs to a sample that is enriched for hits.

SMILES	PTEN del growth	Phagocyt inh	HUVEC prolif 384	Lung fibro prol	H69AR inhibit	HCT116 bCat-KO
CC1CCCC(=C\c2ccccc2)/C1=N/O (centres undefined)	.	.	/	/	/	.
CC(C)c1nc2sc3c(=O)n(N)cnc3c2c2c1COC(C)(C)C2	.	/	/	/	/	.
O=C(CSC1=NCCS1)NC1CCCC1	.	/	.	.	.	.
Cc1ccc(NC2=C(Cl)C(=O)OC2OC(=O)c2ccco2)cc1 (centres undefined)	.	.	.	.	33	.
COC(=O)[C@@H]1CC[C@H](C)[C@@H](c2ccc(C)cc2)N1C(=O)c1ccc(/C=N/O[C@@H](C)c2cn([C@H](CO)Cc3ccccc3)nn2)cc1	.	/	/	/	/	.
Cc1ccc(OCC(=O)N/N=C/c2ccc([N+](=O)[O-])o2)cc1	.	.	/	/	/	.
Clc1ccc(-n2ncc3c(NCc4ccco4)ncnc32)cc1	.	/	.	.	12	.
CCOC(=O)c1c(-c2ccc(C)cc2)csc1NC1=NS(=O)(=O)c2ccccc21	.	/	/	/	/	.
CCCCCn1c(=O)[nH]c2cc(C(=O)NCCN(CC)CC)ccc2c1=O	.	.	/	/	/	.
COc1ccc2[nH]c(=O)c(CN(Cc3ccco3)Cc3nnnn3Cc3ccccc3)cc2c1	.	.	.	.	/	.
CNC(=O)Nc1cccc(C(F)(F)F)c1	.	/	.	.	.	.
COc1cc(-c2nc3ccccn3c2NCC2CCCO2)ccc1O (centres undefined)	.	.	.	.	27	.
O=C(NCc1ccccn1)C1CC(c2ccc(F)cc2)=NO1 (centres undefined)	.	.	.	.	.	.
Cc1nc2ncnn2c(N2CCN(c3cccc(C(F)(F)F)c3)CC2)c1C	.	.	.	.	33.1	.
Cc1sc2ncnc(Sc3nnnn3-c3ccc(Cl)cc3)c2c1C	.	.	9.9	.	1.4	4.9
CCCn1c(=O)c(C(=O)Nc2ccccc2C(=O)OC)c(O)c2ccccc21	.	.	.	.	.	.
O=C(Nc1ccc(-c2noc(CCc3ccccc3)n2)cc1)c1cccnc1	.	.	.	.	5.5	.
Cc1c(C(=O)c2no[n+]([O-])c2C(=O)c2cnn(C)c2C)cnn1C	.	.	.	.	1.8	.
O=c1cc(-c2ccccc2)[nH]c2nc3ccccc3n12	.	.	.	.	14	.
CCNc1nc(NC(C)(C)C)nc(N(C#N)CC)n1	.	/	.	.	33	.
COC(=O)CSc1nc2ccc(NC(=O)CSc3nnnn3Cc3ccccc3)cc2s1	.	.	.	31	.	.
COC(=O)c1ccc(C(=O)Nc2ccc(N)cc2N)cc1	.	.	.	.	1.9	.
O=c1c2ccccc2n(Cc2ccc(F)cc2)c(=O)n1C1CCCC1	.	.	.	.	38.0	.
CC(=O)Nc1cccc(C(=O)/C=C/c2cccs2)c1	1.6	.	/	/	/	1.5
Cc1cccc2sc(NNC(=O)c3ccc(S(=O)(=O)N4CCCC(C)C4)cc3)nc12 (centres undefined)	.	/	/	/	/	1.9
SMILES	PTEN del growth	Phagocyt inh	HUVEC prolif 384	Lung fibro prol	H69AR inhibit	HCT116 bCat-KO
COC(=O)c1sccc1NC(=O)c1cc(-c2cccc(C)c2)nc2ccccc12	0.8	.	/	/	/	2.0
CCC(=O)Nc1ccc(C(=O)NNC(=O)COc2cccc(C)c2)cc1	.	.	/	/	/	.
CCOC(=O)/C=c1\s/c(=C\c2ccc3c(c2)OCCO3)c(=O)n1CC(=O)NCC1CCCO1 (centres undefined)	.	.	.	.	.	.
CCN(CC)c1ccc2c(c1)oc(=O)c1c(Cl)cc(=O)oc12	2.0	.	.	11	1.9	3.0
Fc1cc(Br)ccc1Nc1nc2ccccc2n2nnnc12	.	/	.	.	25	.
CC1=C(C)/C(=N/OC(=O)c2cccc([N+](=O)[O-])c2)C=CC1=O	1.7	/	.	.	11	1.6
CC1(C)Cc2c(sc3[nH]c(=S)n(Cc4ccco4)c(=O)c23)CO1	.	.	.	.	30	.
CC1CCC(n2c(=S)[nH]c3ccccc3c2=O)CC1 (centres undefined)	.	.	.	.	.	.
COc1cc(NC(=O)Nc2cccc(Cl)c2)c(OC)cc1NC(=O)CN1CCCCC1	.	.	12	.	7.8	.
COc1ccc(C(=O)/C=C/c2cccs2)c(OC(=O)N2CCOCC2)c1	.	.	/	/	/	.
COc1ccc2cc(CN(CCc3ccccc3)Cc3nnnn3CC3CCCO3)c(=O)[nH]c2c1 (centres undefined)	.	.	.	.	.	.
COc1ccc(C2N(S(=O)(=O)c3ccccc3)CCN2S(=O)(=O)c2ccc(C)cc2)cc1 (centres undefined)	.	/	.	.	.	.
N#CC1=C2SCC(O)(c3ccccc3)N2C(=O)CC1c1ccccc1 (centres undefined)	.	.	.	47	24	.
CCNC(=O)CSc1nnc(-c2cc(-c3ccc(Cl)cc3)nc3ccccc23)o1	.	.	/	/	/	.
CCOC(=O)c1ccc(Nc2ccc(-c3ccc(OC)c(OC)c3)nn2)cc1	.	.	.	.	32	.
Cc1ccc2cccc(Oc3nnnn3-c3ccccc3)c2n1	.	.	.	.	.	.
Cc1ccc(-c2nnn(CC(=O)N(CC(=O)NC3CCCC3)c3cnc4ccccc4c3)n2)o1	.	.	.	.	.	.
N=c1c2c(ncn1Cc1ccco1)Oc1ccc3ccccc3c1C2c1ccccc1 (centres undefined)	.	.	/	/	/	.
N#CCSc1nc2ccccc2c(=O)n1CCC(=O)NCCc1ccccc1	.	.	.	.	.	.
CC(C)CSc1nc2c(c(=O)[nH]c(=O)n2C)n1CC(O)COc1cccc2ccccc12 (centres undefined)	.	.	.	.	32.2	.
Oc1oc(-c2ccccc2)nc1C=Nc1cccc2ccccc12	.	.	.	.	20	.
O=C(NCC1CCCO1)c1sc2cc(Cl)ccc2c1Cl (centres undefined)	.	.	/	/	/	.
Cc1ccc(S(=O)(=O)CC#CCOC(=O)c2ccc([N+](=O)[O-])cc2)cc1	.	/	.	43	1.6	.
O=C(C1CCN(S(=O)(=O)c2ccc(F)cc2)CC1)N1CCOCC1	.	.	.	.	.	.
CCOC(=O)/C=c1\s/c(=C\c2c(OCC)ccc3ccccc23)c(=O)n1CC(=O)NCC1CCCO1 (centres undefined)	.	.	.	.	30	.
O=C1/C(=N/n2cnnc2)c2ccccc2N1Cc1ccccc1	.	/	.	.	17	.
